The source of these data is ChEMBL document CHEMBL1121428, “Derivatives of 11-(1-piperazinyl)-5H-pyrrolo[2,1-c][1,4]benzodiazepine as central nervous system agents” (1980).

Calls of active or inactive are those of the source. The calls are words filed in the database; no cut-off is given here. A value given as a limit tells only on which side of the number the result lay.

The test system of one test is Rattus norvegicus. Put plainly: Estimated oral dose depressing motor activity by 50% in rats(po). It is filed as functional. In a few lines:
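Rats dosed orally; spontaneous motor activity recorded. The value is the estimated dose that lowers motor activity by 50%. Each test group held 5 to 10 animals. The protocol is the same as in the authors' earlier reports.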

The test system of test [1] is Mus musculus. The test can be described thus: Intraperitoneal dose required for antagonism of d-amphetamine lethality in grouped mice (GAL). It counts as functional. The settings on record: ip. In short, it runs like this: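 Mice housed in groups received drug intraperitoneally and were scored for protection against d-amphetamine-induced lethality. There were 5 to 10 animals per dose group. The ED50 was the dose protecting 50% of mice. 95% confidence limits came from Finney's arc-sine transformation method.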

In test [2] the test system is Mus musculus. Put plainly: Minimum effective dose was measured orally by antagonism of tetrabenazine-induced depression in mice(po); inact means compound is inactive. It is filed as functional, organism-based. In short, it runs like this: (§1)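 Mice given tetrabenazine to induce depression; test agent given orally to look for antagonism of that depression. The value is the minimum effective dose. Each test group held 5 to 10 animals. The protocol is the same as in the group's earlier publications.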

Test [3] relates to Mus musculus. The test can be described thus: Oral dose required for antagonism of d-amphetamine lethality in grouped mice (GAL). It is filed as functional. In short, it runs like this: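 Drug was given orally to grouped mice challenged with d-amphetamine, and survival (protection from lethality) was recorded. Each test group had 5 to 10 animals. The result is an ED50 with 95% confidence limits, calculated by the arc-sine transformation method of Finney.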

In test [4] the test system is Mus musculus. The test can be described thus: Minimum effective dose was measured orally by antagonism of tetrabenazine-induced depression in mice(po). The settings on record: read-out: MED. It is filed as functional. In a few lines:
as §1

As to `CN1CCN(C2=Nc3cc(Cl)ccc3Nc3ccccc32)CC1` [CLOZAPINE], the MDD50 with Rattus norvegicus was 21 mg/kg. In addition, the ED50 in the test with Mus musculus [1] was 2.2 mg/kg. In addition, the MED entry with Mus musculus [2] is “inactive”.
In the case of `CN(C)CCCN1c2ccccc2Sc2ccc(Cl)cc21` [CHLORPROMAZINE], the MDD50 with Rattus norvegicus was 2.4 mg/kg. Also, it took a dose of 0.6 mg/kg to reach the 50% effect level with Mus musculus [1] (ED50). Further, the MED result in the test on Mus musculus [2] was “inactive”.
On to `CN1CCN(C2=Nc3ccccc3Cn3cccc32)CC1`, for which, in the test on Rattus norvegicus, the MDD50 was 7 mg/kg. Also, it took a dose of 1 mg/kg to reach the 50% effect level with Mus musculus [1] (ED50). In the test on Mus musculus [2], the MED entry is “inactive”.
`c1ccc2c(c1)Cn1cccc1C(N1CCNCC1)=N2` yielded a median effective dose (ED50) in the test with Mus musculus [3] of 4.7 mg/kg. The minimal effective dose in the test on Mus musculus [4] came to 3.1 mg/kg.
With `CN1CCN(C2=Nc3cc(Cl)ccc3Cn3cccc32)CC1`, in the test on Rattus norvegicus, the MDD50 is 12 mg/kg. Moreover, in the test on Mus musculus [1], the 50% effective dose (ED50) was found to be 4 mg/kg. Moreover, the MED entry in the test with Mus musculus [2] was “inactive”.
As for `CN1CCN(C2=Nc3ccc(Cl)cc3Cn3cccc32)CC1`, the MDD50 in the test on Rattus norvegicus was 50 mg/kg. Further, the median effective dose (ED50) in the test with Mus musculus [1] is 16 mg/kg. In addition, in the test on Mus musculus [2], the MED result was “inactive”.
In the case of `CN(C)CCCN1c2ccccc2CCc2ccccc21` [IMIPRAMINE], the MDD50 with Rattus norvegicus was >50 mg/kg. In the test with Mus musculus [4], the minimal effective dose was 5 mg/kg.
